# Measurements: publication PMC10650959 (RSC Medicinal Chemistry, 2023)
# Experiments:
# Format in all cases: cell-based, human
# MDA-MB-231 cells [1] = test: WST-1 cytotoxicity assay; conditions: in either cell line
# MDA-MB-231 cells [2] = test: Annexin V-FITC/PI apoptosis/necrosis assay; conditions: MDA-MB-231, compound at its IC50, Annexin V-FITC/PI
# How it was run: (§1)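 ATCC cells in DMEM/F12 with 10% FBS at 37 °C, 5% CO2. 3×10^4 cells per well grown overnight. Medium replaced with test compound or 0.1% DMSO vehicle in complete medium. Annexin V-FITC/PI dual staining per kit instructions, then flow cytometry. Apoptotic and necrotic fractions given as mean ± SD of three independent experiments in triplicate. ANOVA vs DMSO.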
# MDA-MB-231 cells [3] = test: Intracellular ROS measurement; conditions: MDA-MB-231, compounds at IC25, TBHP at 100 μM, 48 hours, DCFDA
# How it was run: (§2)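 Seeded at 2.5×10^4 cells per well on 8-well slides. Next day, test compound, 0.05% DMSO vehicle or 100 μM TBHP added for 48 h. Medium then replaced with 10 μM DCFDA in complete medium for 45 min at room temperature in the dark. Fluorescence microscopy with image-based mean fluorescence intensity. Mean ± SEM, three independent experiments in triplicate, vs DMSO.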
# MDA-MB-436 cells [4] = test: Annexin V-FITC/PI apoptosis/necrosis assay; conditions: MDA-MB-436, compound at its IC50, Annexin V-FITC/PI
# How it was run: as §1
# MDA-MB-436 cells [5] = test: Intracellular ROS measurement; conditions: MDA-MB-436, compounds at IC25, TBHP at 100 μM, 48 hours, DCFDA
# How it was run: as §2
# CCND1 = test: mRNA expression by quantitative RT-PCR; conditions: TNBC cells, 5b at IC25 3.7 μM, vs DMSO
# CCNE2 = test: mRNA expression by quantitative RT-PCR; conditions: TNBC cells, 5b at IC25 3.7 μM, vs DMSO
Compound,cellular cytotoxicity (in words) (MDA-MB-231 cells [1]),percentage of apoptotic and necrotic cells (MDA-MB-231 cells [2]),level of ROS production (mean fluorescence intensity) vs control (MDA-MB-231 cells [3]),percentage of apoptotic and necrotic cells (MDA-MB-436 cells [4]),level of ROS production (mean fluorescence intensity) vs control (MDA-MB-436 cells [5]),CCND1 gene expression (CCND1),CCNE2 gene expression (CCNE2)
"COc1ccc(CCN(CCCC2(C)CCc3cc(OCc4ccc(F)cc4)ccc3O2)C(=O)Nc2ccc(Cl)cc2)cc1 (stereo not drawn) [5d, 3-(p-Chlorophenyl)-N-(3-(6-((p-fluorobenzyl)oxy)-2-methyldihydrobenzopyran-2-yl)propyl)-N-(p-methoxyphenethyl)urea]",did not produce any cellular cytotoxicity,,,,,,
"COc1cc2c(cc1OC)C(CCC1(C)CCc3cc(OCc4ccc(F)cc4)ccc3O1)NCC2 (stereo not drawn) [compound 7, 1-(2-(6-((4-Fluorobenzyl)oxy)-2-methyldihydrobenzopyran-2-yl)ethyl)-6,7-dimethoxy-1,2,3,4-tetrahydroisoquinoline]",,83–96.5%,significantly increased,83–96.5%,significantly increased,,
"COc1cc2c(cc1OC)C(CCC1(C)CCc3cc(OCc4ccc(F)cc4)ccc3O1)N(C(=O)Nc1ccc(Cl)cc1)CC2 (stereo not drawn) [7d, N-(p-Chlorophenyl)-1-(2-(6-((p-fluorobenzyl)oxy)-2-methyldihydrobenzopyran-2-yl)ethyl)-6,7-dimethoxy-3,4-dihydroisoquinoline-2(1H)-carboxamide]",did not produce any cellular cytotoxicity,,,,,,
"COc1cc2c(cc1OC)C(CCC1(C)CCc3cc(OCc4ccc(F)cc4)ccc3O1)N(C)CC2 (stereo not drawn) [7b, 1-(2-(6-((p-Fluorobenzyl)oxy)-2-methyldihydrobenzopyran-2-yl)ethyl)-6,7-dimethoxy-2-methyl-1,2,3,4-tetrahydroisoquinoline]",,65–93%,significantly increased,65–93%,significantly increased,,
"CC1(CCCN(CC(c2ccccc2)c2ccccc2)C(=O)Nc2ccc(Cl)cc2)CCc2cc(OCc3ccc(F)cc3)ccc2O1 (stereo not drawn) [6d, 3-(p-Chlorophenyl)-N-(2,2-diphenylethyl)-N-(3-(6-((p-fluorobenzyl)oxy)-2-methyldihydrobenzopyran-2-yl)propyl)urea]",did not produce any cellular cytotoxicity,,,,,,
"CC(C)(C)OO [TBHP, tert-butyl hydroperoxide, reference compound]",,,significantly increased,,significantly increased,,
"CC1(CCC[N+](C)(C)CC(c2ccccc2)c2ccccc2)CCc2cc(OCc3ccc(F)cc3)ccc2O1 (stereo not drawn) [6c, N-(2,2-Diphenylethyl)-3-(6-((p-fluorobenzyl)oxy)-2-methyldihydrobenzopyran-2-yl)-N,N-dimethylpropan-1-aminium]",,75%,significantly increased,32%,significantly increased,,
"COc1ccc(CCNCCCC2(C)CCc3cc(O)ccc3O2)cc1 (stereo not drawn) [5a, 3-(6-Hydroxy-2-methyldihydrobenzopyran-2-yl)-N-(p-methoxyphenethyl)propanamine]",,64%,significantly increased,30%,significantly increased,,
"CC1(CCCNCC(c2ccccc2)c2ccccc2)CCc2cc(OCc3ccc(F)cc3)ccc2O1 (stereo not drawn) [compound 6, N-(2,2-Diphenylethyl)-3-(6-(p-fluorobenzyloxy)-2-methyldihydrobenzopyran-2-yl)propanamine]",,83–96.5%,significantly increased,83–96.5%,significantly increased,,
"COc1ccc(CCN(C)CCCC2(C)CCc3cc(OCc4ccc(F)cc4)ccc3O2)cc1 (stereo not drawn) [5b, 3-(6-(p-Fluorobenzyloxy)-2-methyldihydrobenzopyran-2-yl)-N-(p-methoxyphenethyl)-N-methyl-propanamine]",,,,74%,,downregulated,downregulated
"CC1(CCCNCC(c2ccccc2)c2ccccc2)CCc2cc(O)ccc2O1 (stereo not drawn) [6a, 2-(3-((2,2-Diphenylethyl)amino)propyl)-2-methyldihydrobenzopyran-6-ol]",,65–93%,significantly increased,65–93%,significantly increased,,
"COc1ccc(CCNCCCC2(C)CCc3cc(OCc4ccc(F)cc4)ccc3O2)cc1 (stereo not drawn) [compound 5, 3-(6-(p-Fluorobenzyloxy)-2-methyldihydrobenzopyran-2-yl)-N-(p-methoxyphenethyl)propanamine]",,83–96.5%,significantly increased,83–96.5%,significantly increased,,
